Results as given in ChEMBL document CHEMBL1671711, “Serum and cerebrospinal fluid levels of colistin in pediatric patients” (Antimicrob Agents Chemother, 2010).

Experiments:
Format in all cases: ADME, organism-based
Set-up in all cases: route intravenous
[1] = Drug level in pediatric patient cerebrospinal fluid with gram-negative bacterial infection before initiation of 10.4 mg/kg/day, iv administered every 8 hrs for 46 days by LS/MS/MS analysis; details: human, in vivo
Method in brief: (§1)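 Trough sampling: blood was drawn immediately before the 20-min IV CMS infusion (every 8 h), and CSF was taken from EVD systems within 1 h before infusion. Samples were stored at −80°C and analysed by LC-MS-MS for colistin, and for CMS via acid hydrolysis with subtraction. CSF was diluted 1:1 with serum. Values are means of two days.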

[2] = Ratio of drug level in cerebrospinal fluid to Serum of pediatric patient with gram-negative bacterial infection before initiation of 4.8 mg/kg/day, iv administered every 8 hrs for 7 days by LS/MS/MS analysis; details: human, csf
Method in brief: (§2)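 Percentages are the ratio of mean CSF concentration to mean serum concentration from paired samples. Blood was drawn immediately before and 30 min after the 20-min IV CMS infusion (every 8 h); CSF came from EVD systems concurrently. Both were measured by LC-MS-MS, for colistin directly and for CMS after acid hydrolysis. Pairs were repeated on two days.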

Serum [3] = test: Drug level in pediatric patient serum with gram-negative bacterial infection assessed as Colistin level at 18 mg/kg/day, iv administered every 8 hrs for 42 days measured after 30 mins by LS/MS/MS analysis; details: human, in vivo, 0.5 h
Method in brief: (§3)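 Blood was drawn 30 min after the end of the 20-min IV CMS infusion, given every 8 h. Serum was separated by centrifugation, stored at −80°C, and assayed by LC-MS-MS for colistin A plus B (interday CV <4.4%, accuracy within ±1.9%). Values are means of two sampling days; course 1 was sampled once.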

[4] = Drug level in pediatric patient cerebrospinal fluid with gram-negative bacterial infection assessed as Colistin level at 10.4 mg/kg/day, iv administered every 8 hrs for 46 days measured after 30 mins by LS/MS/MS analysis; details: human, in vivo, 0.5 h
Method in brief: (§4)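 Children (1 month to 14 years) received CMS in 30 to 50 ml normal saline by 20-min IV infusion every 8 h. CSF was taken from EVD systems alongside blood, after the end of infusion, and stored at −80°C. It was diluted 1:1 with serum, protein-precipitated, and analysed by LC-MS-MS for colistin A plus B against standards in pH 7.4 phosphate-buffered artificial-CSF Ringer with serum. Values are means of two days; course 1 was sampled once.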

[5] = Drug level in pediatric patient cerebrospinal fluid with gram-negative bacterial infection assessed as Colistin level at 16 mg/kg/day, iv administered every 8 hrs for 93 days measured after 30 mins by LS/MS/MS analysis; details: human, in vivo, 0.5 h; method in brief: as §4
[6] = Drug level in pediatric patient cerebrospinal fluid with gram-negative bacterial infection at 18 mg/kg/day, iv administered every 8 hrs for 42 days measured after 30 mins by LS/MS/MS analysis; details: human, in vivo, 0.5 h
Method in brief: (§5)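 CMS was given by 20-min IV infusion in saline every 8 h, and CSF was taken from EVD systems after the end of infusion. The CSF–serum 1:1 mix was treated with 1 M H2SO4 for 15–20 min, then 1 M NaOH, then acetonitrile with 0.1% TFA. CMS was calculated as colistin after hydrolysis minus colistin before hydrolysis, by LC-MS-MS, with CMS controls of 0.25–18.5 μg/ml. Values are means of two days; course 1 was sampled once.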

[7] = Drug level in pediatric patient cerebrospinal fluid with gram-negative bacterial infection at 16 mg/kg/day, iv administered every 8 hrs for 51 days measured after 30 mins by LS/MS/MS analysis; details: human, in vivo, 0.5 h; method in brief: as §5
[8] = Ratio of drug level in cerebrospinal fluid to Serum of pediatric patient with gram-negative bacterial infection at 10.4 mg/kg/day, iv administered every 8 hrs for 46 days by LS/MS/MS analysis; details: human, csf; method in brief: as §2
[9] = Drug level in pediatric patient cerebrospinal fluid with gram-negative bacterial infection before initiation of 16 mg/kg/day, iv administered every 8 hrs for 93 days by LS/MS/MS analysis; details: human, in vivo; method in brief: as §1
[10] = Drug level in pediatric patient cerebrospinal fluid with gram-negative bacterial infection before initiation of 16 mg/kg/day, iv administered every 8 hrs for 51 days by LS/MS/MS analysis; details: human, in vivo; method in brief: as §1
Serum [11] = test: Drug level in pediatric patient serum with gram-negative bacterial infection assessed as Colistin level at 10.4 mg/kg/day, iv administered every 8 hrs for 46 days measured after 30 mins by LS/MS/MS analysis; details: human, in vivo, 0.5 h; method in brief: as §3
Serum [12] = test: Drug level in pediatric patient serum with gram-negative bacterial infection at 10.4 mg/kg/day, iv administered every 8 hrs for 46 days measured after 30 mins by LS/MS/MS analysis; details: human, in vivo, 0.5 h
Method in brief: (§6)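 Serum was taken 30 min after the end of the 20-min IV CMS infusion (every 8 h) and stored at −80°C. It underwent acid hydrolysis with 1 M H2SO4 for 15–20 min, neutralisation with 1 M NaOH, and precipitation with acetonitrile containing 0.1% TFA. LC-MS-MS colistin before hydrolysis was subtracted from colistin after hydrolysis to give CMS. Values are means of two days.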

Serum [13] = test: Drug level in pediatric patient serum with gram-negative bacterial infection before initiation of 10.4 mg/kg/day, iv administered every 8 hrs for 46 days by LS/MS/MS analysis; details: human, in vivo; method in brief: as §1
[14] = Ratio of drug level in cerebrospinal fluid to Serum of pediatric patient with gram-negative bacterial infection assessed as Colistin level at 10.4 mg/kg/day, iv administered every 8 hrs for 46 days by LS/MS/MS analysis; details: human, csf; method in brief: as §2
[15] = Drug level in pediatric patient cerebrospinal fluid with gram-negative bacterial infection assessed as Colistin level at 4.8 mg/kg/day, iv administered every 8 hrs for 7 days measured after 30 mins by LS/MS/MS analysis; details: human, in vivo, 0.5 h; method in brief: as §4
[16] = Drug level in pediatric patient cerebrospinal fluid with gram-negative bacterial infection before initiation of 18 mg/kg/day, iv administered every 8 hrs for 42 days by LS/MS/MS analysis; details: human, in vivo; method in brief: as §1
Serum [17] = test: Drug level in pediatric patient serum with gram-negative bacterial infection at 16 mg/kg/day, iv administered every 8 hrs for 51 days measured after 30 mins by LS/MS/MS analysis; details: human, in vivo, 0.5 h; method in brief: as §6
[18] = Drug level in pediatric patient cerebrospinal fluid with gram-negative bacterial infection at 16 mg/kg/day, iv administered every 8 hrs for 93 days measured after 30 mins by LS/MS/MS analysis; details: human, in vivo, 0.5 h; method in brief: as §5
[19] = Ratio of drug level in cerebrospinal fluid to Serum of pediatric patient with gram-negative bacterial infection before initiation of 16 mg/kg/day, iv administered every 8 hrs for 93 days by LS/MS/MS analysis; details: human, csf; method in brief: as §2
[20] = Drug level in pediatric patient cerebrospinal fluid with gram-negative bacterial infection at 4.8 mg/kg/day, iv administered every 8 hrs for 7 days measured after 30 mins by LS/MS/MS analysis; details: human, in vivo, 0.5 h; method in brief: as §5
Serum [21] = test: Drug level in pediatric patient serum with gram-negative bacterial infection at 18 mg/kg/day, iv administered every 8 hrs for 42 days measured after 30 mins by LS/MS/MS analysis; details: human, in vivo, 0.5 h; method in brief: as §6
[22] = Ratio of drug level in cerebrospinal fluid to Serum of pediatric patient with gram-negative bacterial infection at 16 mg/kg/day, iv administered every 8 hrs for 93 days by LS/MS/MS analysis; details: human, csf; method in brief: as §2

Drug uptake [1]: 0.03 µg/mL | Ratio [2]: 20.6% | Drug uptake (Serum [3]): 2.2 µg/mL | Drug uptake [4]: 0.05 µg/mL | Drug uptake [5]: 0.46 µg/mL | Drug uptake [6]: 0.03 µg/mL | Drug uptake [7]: 0.09 µg/mL | Ratio [8]: 0.2% | Drug uptake [9]: 0.38 µg/mL | Drug uptake [10]: 0.09 µg/mL | Drug uptake (Serum [11]): 1.46 µg/mL | Drug uptake (Serum [12]): 7.9 µg/mL | Drug uptake (Serum [13]): 0.84 µg/mL | Ratio [14]: 3.4% | Drug uptake [15]: 0.06 µg/mL | Drug uptake [16]: 0.04 µg/mL | Drug uptake (Serum [17]): 9.89 µg/mL | Drug uptake [18]: 0.26 µg/mL | Ratio [19]: 50.9% | Drug uptake [20]: 0.06 µg/mL | Drug uptake (Serum [21]): 7.98 µg/mL | Ratio [22]: 3.1%
Sequence: COLISTIN
